Values after ≈ are worked out from the molar mass of the structure shown.
Assays:
Human alphaherpesvirus 1 [1] = assay: Antiviral activity against thymidine kinase deficient and acyclovir resistant HSV1 KOS in human E6SM cells assessed as reduction of virus-induced cytopathogenicity; format: functional; details: Human alphaherpesvirus 1, KOS
Outline: (§1)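 Confluent cell monolayers (E6SM, HEL, HeLa or Vero, per line) inoculated with 100 CCID50 virus; 1 h adsorption, residual virus removed, then incubated with compound at 400, 200, 100 … µg/ml. Cytopathicity scored once complete in untreated virus controls; MIC = concentration inhibiting virus-induced cytopathicity.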

Human alphaherpesvirus 2 [2] = assay: Antiviral activity against HSV2 G in human HEL cells assessed as reduction of virus-induced cytopathogenicity; format: functional; details: Human alphaherpesvirus 2, G; outline: as §1
Punta Toro virus = assay: Antiviral activity against Punta Toro virus in african green monkey Vero cells assessed as reduction of virus-induced cytopathogenicity; format: functional; outline: as §1
Vero = assay: Cytotoxicity against african green monkey Vero cells; format: cell-based; details: chlorocebus sabaeus
Outline: (§2)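 Uninfected cell cultures exposed to test compounds alongside antiviral assays; minimum cytotoxic concentration (MCC) = concentration causing a microscopically detectable alteration of cell morphology.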

[3] = tested on: Vesicular stomatitis virus; assay: Antiviral activity against vesicular stomatitis virus in human HeLa cells assessed as inhibition of virus-induced cytopathogenicity; format: functional; outline: as §1
[4] = Cytotoxicity against human MT4 cells by MTT assay; format: cell-based
Outline: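 Mock-infected MT-4 cells (6 × 10⁵ cells/ml) with serial five-fold compound dilutions in triplicate; MTT reduction read at 540 and 690 nm after 5 days, median OD of three wells; CC50 = concentration reducing OD540 of mock-infected control by 50%.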

Human alphaherpesvirus 1 [5] = assay: Antiviral activity against HSV1 KOS in human E6SM cells assessed as reduction of virus-induced cytopathogenicity; format: functional; details: Human alphaherpesvirus 1, KOS; outline: as §1
Human alphaherpesvirus 1 [6] = assay: Antiviral activity against HSV1 KOS in human HEL cells assessed as reduction of virus-induced cytopathogenicity; format: functional; details: Human alphaherpesvirus 1, KOS; outline: as §1
Human respirovirus 3 = assay: Antiviral activity against Parainfluenza 3 virus in african green monkey Vero cells assessed as reduction of virus-induced cytopathogenicity; format: functional; outline: as §1
Human alphaherpesvirus 2 [7] = assay: Antiviral activity against HSV2 G in human E6SM cells assessed as reduction of virus-induced cytopathogenicity; format: functional; details: Human alphaherpesvirus 2, G; outline: as §1
Coxsackievirus B4 [8] = assay: Antiviral activity against Coxsackie virus B4 in human HeLa cells assessed as inhibition of virus-induced cytopathogenicity; format: functional; details: Enterovirus B; outline: as §1
Sindbis virus = assay: Antiviral activity against Sindbis virus in african green monkey Vero cells assessed as reduction of virus-induced cytopathogenicity; format: functional; outline: as §1
[9] = tested on: Vesicular stomatitis virus; assay: Antiviral activity against in Vesicular stomatitis virus in human E6SM cells assessed as reduction of virus-induced cytopathogenicity; format: functional; outline: as §1
[10] = tested on: Respiratory syncytial virus; assay: Antiviral activity against respiratory syncytial virus in human HeLa cells assessed as inhibition of virus-induced cytopathogenicity; format: functional; outline: as §1
Human alphaherpesvirus 1 [11] = assay: Antiviral activity against thymidine kinase deficient and acyclovir resistant HSV1 KOS in human HEL cells assessed as reduction of virus-induced cytopathogenicity; format: functional; details: Human alphaherpesvirus 1, KOS; outline: as §1
[12] = tested on: Human immunodeficiency virus 2; assay: Antiviral activity against HIV2 ROD in human MT4 cells assessed as protection against virus-induced cytopathogenicity by MTT assay; format: functional, organism-based; set-up: Activity: concentration or dose not given beside the values; details: for IC50: Human immunodeficiency virus 2, ROD, MT4
Outline: (§3)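 MT-4 cells at 6 × 10⁵ cells/ml infected with HIV-1 IIIB or HIV-2 ROD at 100–300 CCID50; compounds in serial five-fold dilutions, triplicate mock- and virus-infected wells. MTT viability read at 540 and 690 nm after 5 days, median OD of three wells; EC50 = 50% protection from viral cytopathic effect.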

[13] = tested on: Human immunodeficiency virus 1; assay: Antiviral activity against HIV1 3B in human MT4 cells assessed as protection against virus-induced cytopathogenicity by MTT assay; format: functional, organism-based; set-up: Activity: concentration or dose not given beside the values; details: for IC50: Human immunodeficiency virus 1, 3B, MT4; outline: as §3
[14] = Cytotoxicity against human E6SM cells; format: cell-based; details: E6SM cells; outline: as §2
[15] = Cytotoxicity against human HeLa cells; format: cell-based; outline: as §2
[16] = Cytotoxicity against human HEL cells assessed as alteration of cell morphology; format: cell-based; outline: as §2
[17] = tested on: Mammalian orthoreovirus 1; assay: Antiviral activity against Reo virus 1 in african green monkey Vero cells assessed as reduction of virus-induced cytopathogenicity; format: functional; outline: as §1
[18] = tested on: Vesicular stomatitis virus; assay: Antiviral activity against in Vesicular stomatitis virus in human HEL cells assessed as reduction of virus-induced cytopathogenicity; format: functional; outline: as §1
Coxsackievirus B4 [19] = assay: Antiviral activity against Coxsackie virus B4 in african green monkey Vero cells assessed as reduction of virus-induced cytopathogenicity; format: functional; details: Enterovirus B; outline: as §1

| Structure (SMILES) | MIC (Human alphaherpesvirus 1 [1]) [µg/mL] | MIC (Human alphaherpesvirus 2 [2]) [µg/mL] | MIC (Punta Toro virus) [µg/mL] | Activity (Vero) | MIC [3] [µg/mL] | MIC (Human alphaherpesvirus 1 [5]) [µg/mL] | MIC (Human alphaherpesvirus 1 [6]) [µg/mL] | MIC (Human respirovirus 3) [µg/mL] | MIC (Human alphaherpesvirus 2 [7]) [µg/mL] | MIC (Coxsackievirus B4 [8]) [µg/mL] | MIC (Sindbis virus) [µg/mL] | MIC [9] [µg/mL] | MIC [10] [µg/mL] | MIC (Human alphaherpesvirus 1 [11]) [µg/mL] | MCC [14] [µg/mL] | MCC [15] [µg/mL] | MCC [16] [µg/mL] | MIC [17] [µg/mL] | MIC [18] [µg/mL] | MIC (Coxsackievirus B4 [19]) [µg/mL] | other results |
| --- | --- | --- | --- | --- | --- | --- | --- | --- | --- | --- | --- | --- | --- | --- | --- | --- | --- | --- | --- | --- | --- |
| Cn1c(-c2ccc(NC(=S)Nc3ccccc3)cc2)n[nH]c1=S | 48 (≈ 141 µM) | > 80 | > 80 | 400 µg/mL | > 16 | > 80 | > 80 | > 80 | > 80 | > 16 | > 80 | > 80 | > 16 | 48 (≈ 141 µM) | 400 | 80 | 400 | > 80 | > 80 | > 80 | CC50 [4]: 42.8 µg/mL (≈ 125 µM); Activity [12]: 10%; IC50 [12]: > 42.8 µg/mL; Activity [13]: 35%; IC50 [13]: > 42.8 µg/mL |
| S=C(Nc1ccc(Cl)cc1)Nc1ccc(-c2n[nH]c(=S)n2-c2ccccc2)cc1 | > 16 | > 16 | > 16 | >= 16 ug ml-1 | > 16 | > 16 | > 16 | > 16 | > 16 | > 16 | > 16 | > 16 | > 16 | > 16 | ≥ 16 | 80 | ≥ 16 | > 16 | > 16 | > 16 | CC50 [4]: 10.3 µg/mL (≈ 23.5 µM); Activity [12]: 31%; IC50 [12]: > 10.3 µg/mL; Activity [13]: 4.5%; IC50 [13]: > 10.3 µg/mL |
| CCNC(=S)Nc1ccc(-c2n[nH]c(=S)n2-c2ccccc2)cc1 | > 3.2 | > 3.2 | > 80 | >= 80 ug ml-1 | > 80 | > 3.2 | > 3.2 | > 80 | > 3.2 | > 80 | > 80 | > 3.2 | > 80 | > 3.2 | ≥ 3.2 | ≥ 80 | ≥ 3.2 | > 80 | > 3.2 | > 80 | CC50 [4]: 91.3 µg/mL (≈ 257 µM); Activity [12]: 3%; IC50 [12]: > 91.3 µg/mL; Activity [13]: 5.5%; IC50 [13]: > 91.3 µg/mL |
| CCCCCCNC(=S)Nc1ccc(-c2n[nH]c(=S)n2-c2ccccc2)cc1 | > 16 | > 16 | > 80 | 400 µg/mL | > 80 | > 16 | > 16 | > 80 | > 16 | > 80 | > 80 | > 16 | > 80 | > 16 | ≥ 16 | 400 | ≥ 16 | > 80 | > 16 | > 80 | CC50 [4]: 3.99 µg/mL (≈ 9.69 µM); Activity [12]: 3%; IC50 [12]: > 3.99 µg/mL; Activity [13]: 16%; IC50 [13]: > 3.99 µg/mL |
| C=CCNC(=S)Nc1ccc(-c2n[nH]c(=S)n2-c2ccccc2)cc1 | > 80 | > 80 | > 400 | >= 400 ug ml-1 | > 400 | > 80 | > 80 | > 400 | > 80 | > 400 | > 400 | > 80 | > 400 | > 80 | ≥ 80 | ≥ 400 | ≥ 80 | > 400 | > 80 | > 400 | CC50 [4]: 55.1 µg/mL (≈ 150 µM); Activity [12]: 0%; IC50 [12]: > 55.1 µg/mL; Activity [13]: 13.5%; IC50 [13]: > 55.1 µg/mL |
| Nc1ncnc2c1ncn2C[C@H](O)CO [(S)-DHPA] |  |  | > 400 | > 400 µg/mL | > 400 |  |  | > 400 |  | > 400 | > 400 |  | > 400 |  |  | > 400 |  | > 400 |  | > 400 |  |
| C=CCNC(=S)Nc1ccc(-c2n[nH]c(=S)n2CC=C)cc1 | 240 (≈ 724 µM) | > 80 | > 80 | >= 80 ug ml-1 | > 80 | > 80 | > 80 | > 80 | > 80 | > 80 | > 80 | > 80 | > 80 | 240 (≈ 724 µM) | ≥ 80 | 400 | ≥ 80 | > 80 | > 80 | > 80 | CC50 [4]: 65.4 µg/mL (≈ 197 µM); Activity [12]: 0%; IC50 [12]: > 65.4 µg/mL; Activity [13]: 6.5%; IC50 [13]: > 65.4 µg/mL |
| CNC(=S)Nc1ccc(-c2n[nH]c(=S)n2C)cc1 | > 80 | 240 (≈ 859 µM) | > 80 | 400 µg/mL | > 80 | 240 (≈ 859 µM) | 240 (≈ 859 µM) | > 80 | 240 (≈ 859 µM) | > 80 | > 80 | > 80 | > 80 | > 80 | 400 | 400 | 400 | > 80 | > 80 | > 80 | CC50 [4]: 80.3 µg/mL (≈ 287 µM); Activity [12]: 0%; IC50 [12]: > 80.3 µg/mL; Activity [13]: 1%; IC50 [13]: > 80.3 µg/mL |
| C=CCNC(=S)Nc1ccc(-c2nnc(SCc3ccc(Cl)cc3Cl)n2-c2ccccc2)cc1 | > 16 | > 16 | > 16 | >= 16 ug ml-1 | > 16 | > 16 | > 16 | > 16 | > 16 | > 16 | > 16 | > 16 | > 16 | > 16 | ≥ 16 | 80 | ≥ 16 | > 16 | > 16 | > 16 | CC50 [4]: 65.3 µg/mL (≈ 124 µM); Activity [12]: 0%; IC50 [12]: > 65.3 µg/mL; Activity [13]: 1.5%; IC50 [13]: > 65.3 µg/mL |
| CNC(=S)Nc1ccc(-c2n[nH]c(=S)n2-c2ccccc2)cc1 | 240 (≈ 703 µM) | > 80 | > 80 | >= 80 ug ml-1 | > 400 | 240 (≈ 703 µM) | 240 (≈ 703 µM) | > 80 | > 80 | > 400 | > 80 | > 80 | > 400 | 240 (≈ 703 µM) | 400 | ≥ 400 | 400 | > 80 | > 80 | > 80 | CC50 [4]: 94.4 µg/mL (≈ 276 µM); Activity [12]: 0%; IC50 [12]: > 94.4 µg/mL; Activity [13]: 23.5%; IC50 [13]: > 94.4 µg/mL |
| C=CCNC(=S)Nc1ccc(-c2n[nH]c(=S)n2CCc2ccccc2)cc1 | > 80 | > 80 | > 80 | >= 80 ug ml-1 | > 80 | > 80 | > 80 | > 80 | > 80 | > 80 | > 80 | > 80 | > 80 | > 80 | 400 | 400 | 400 | > 80 | > 80 | > 80 | CC50 [4]: 13 µg/mL (≈ 32.9 µM); Activity [12]: 0%; IC50 [12]: > 13 µg/mL; Activity [13]: 9%; IC50 [13]: > 13 µg/mL |
| NC(=O)c1ncn([C@@H]2O[C@H](CO)[C@@H](O)[C@H]2O)n1 [RIBAVIRIN] | 48 (≈ 197 µM) | 48 (≈ 197 µM) | 48 (≈ 197 µM) | > 400 µg/mL | 48 (≈ 197 µM) | 9.6 (≈ 39.3 µM) | 9.6 (≈ 39.3 µM) | 48 (≈ 197 µM) | 48 (≈ 197 µM) | 240 (≈ 983 µM) | 240 (≈ 983 µM) | 240 (≈ 983 µM) | 9.6 (≈ 39.3 µM) | 48 (≈ 197 µM) | > 400 | > 400 | > 400 | 48 (≈ 197 µM) | 240 (≈ 983 µM) | > 400 |  |

— ChEMBL document CHEMBL1149790, “Synthesis of some novel thiourea derivatives obtained from 5-[(4-aminophenoxy)methyl]-4-alkyl/aryl-2,4-dihydro-3H-1,2,4-triazole-3-thiones and evaluation as antiviral/anti-HIV and anti-tuberculosis agents” (Eur J Med Chem, 2008)
